Measured values reported in ChEMBL document CHEMBL1212794, “Efficacy of clarithromycin against experimentally induced pneumonia caused by clarithromycin-resistant Haemophilus influenzae in mice” (2010).
Values after ≈ are worked out from the molar mass of the structure shown. Active and inactive are the calls of the source. No cut-off for these calls is given here.

Tests used:
Mus musculus [1] = assay: Antiinflammatory activity against nontypeable beta-lactamase-negative ampicillin-resistant Haemophilus influenzae 4437 infected in mouse ddY assessed as decrease in total cell count in bronchoalveolar lavage fluid at 40 mg/kg, po bid for 3 days; format: functional, organism-based; set-up: dose 40 mg/kg; conditions: Lung
Summary of the method: (§1)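 Intubated ddY mice challenged intratracheally, then dosed orally twice daily from 24 h for 3 days and lavaged 12 h after the last dose (3 × 1.0 ml saline, pooled). Total cells counted with Turk stain. Differentials counted on 100 cytocentrifuged cells stained with Diff-Quick. Four experiments.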

Haemophilus influenzae [2] = assay: Antibacterial activity against macrolide-resistant Haemophilus influenzae 4437 infected in NCI-H292 cells assessed as decrease in viable bacterial count at 64 ug/ml by 3-h invasion assay; format: functional, organism-based
Summary of the method: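 NCI-H292 cells in RPMI 1640 with 10% FBS, seeded at 5 × 10^5/well, then held in 0.5% FBS for 24 h at confluence. Infected with 10 µl of about 6 × 10^6 CFU/ml bacteria for 3 h at 37°C, 5% CO2. Washed, then gentamicin 200 µg/ml with drug for 2 h. Lysed in 1% Triton X-100; intracellular CFU counted on chocolate agar. Three experiments.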

Mus musculus [3] = assay: Antiinflammatory activity against nontypeable beta-lactamase-negative ampicillin-resistant Haemophilus influenzae 4437 infected in mouse ddY assessed as decrease in MIP-2 level in bronchoalveolar lavage fluid at 40 mg/kg, po bid for 3 days relative to control; format: functional, organism-based; set-up: dose 40 mg/kg; conditions: Lung
Summary of the method: (§2)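 Intubated ddY mice challenged intratracheally, then dosed orally twice daily from 24 h for 3 days and killed 12 h after the last dose. BAL done with 3 × 1.0 ml saline, pooled per animal. MIP-2 and IL-1β in BAL fluid measured by mouse ELISA kits. Four experiments.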

Mus musculus [4] = assay: Antiinflammatory activity against nontypeable beta-lactamase-negative ampicillin-resistant Haemophilus influenzae 4437 infected in mouse ddY assessed as decrease in neutrophil count in bronchoalveolar lavage fluid at 40 mg/kg, po bid for 3 days; format: functional, organism-based; set-up: dose 40 mg/kg; conditions: Lung; summary of the method: as §1
Mus musculus [5] = assay: Antiinflammatory activity against nontypeable beta-lactamase-negative ampicillin-resistant Haemophilus influenzae infected in mouse ddY assessed as inflammatory changes in lung at 100 mg/kg, po bid for 3 days relative to control; format: functional, organism-based; set-up: dose 100 mg/kg
Summary of the method: (§3)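 Intubated ddY mice challenged intratracheally, then dosed orally twice daily for 3 days. Lungs fixed in 10% buffered formalin, stained with hematoxylin and eosin, and examined at ×200 for inflammatory cell infiltration of alveoli and bronchioles.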

Mus musculus [6] = assay: Antiinflammatory activity against nontypeable beta-lactamase-negative ampicillin-resistant Haemophilus influenzae 4437 infected in mouse ddY assessed as decrease in neutrophil count in bronchoalveolar lavage fluid at 100 mg/kg, po bid for 3 days relative to control; format: functional, organism-based; set-up: dose 100 mg/kg; conditions: Lung; summary of the method: as §1
Haemophilus influenzae [7] = assay: Antibacterial activity against nontypeable beta-lactamase-negative ampicillin-resistant Haemophilus influenzae 4437 infected in mouse ddY assessed as decrease in viable bacterial count at 100 mg/kg, po bid for 3 days; format: functional
Summary of the method: (§4)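 Male ddY SPF mice, 6 weeks old, with a tube placed into the main bronchus 7 days before intratracheal challenge under pentobarbital. Drug given in DMSO orally twice daily from 24 h post-infection for 3 days. Mice killed 12 h after the last dose. Lungs homogenized in 1.0 ml PBS, serially diluted and plated on chocolate agar overnight at 37°C, 5% CO2. Four experiments.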

Haemophilus influenzae [8] = assay: Antibacterial activity against nontypeable beta-lactamase-negative ampicillin-resistant Haemophilus influenzae 4437 infected in mouse ddY assessed as decrease in viable bacterial count at 40 mg/kg, po bid for 3 days; format: functional; summary of the method: as §4
Mus musculus [9] = assay: Antiinflammatory activity against nontypeable beta-lactamase-negative ampicillin-resistant Haemophilus influenzae 4437 infected in mouse ddY assessed as decrease in MIP-2 level in bronchoalveolar lavage fluid at 100 mg/kg, po bid for 3 days relative to control; format: functional, organism-based; set-up: dose 100 mg/kg; conditions: Lung; summary of the method: as §2
Mus musculus [10] = assay: Antiinflammatory activity against nontypeable beta-lactamase-negative ampicillin-resistant Haemophilus influenzae infected in mouse ddY assessed as inflammatory changes in lung at 40 mg/kg, po bid for 3 days relative to control; format: functional, organism-based; set-up: dose 40 mg/kg; summary of the method: as §3
Mus musculus [11] = assay: Antiinflammatory activity against nontypeable beta-lactamase-negative ampicillin-resistant Haemophilus influenzae 4437 infected in mouse ddY assessed as decrease in IL1-beta level in bronchoalveolar lavage fluid at 100 mg/kg, po bid for 3 days relative to control; format: functional, organism-based; set-up: dose 100 mg/kg; conditions: Lung; summary of the method: as §2
Haemophilus influenzae [12] = assay: Antibacterial activity against nontypeable beta-lactamase-negative ampicillin-resistant Haemophilus influenzae 4437; format: functional
Summary of the method: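 MIC by CLSI broth dilution in Haemophilus Test Medium, inoculum 10^5 CFU/ml, tested in duplicate. β-lactamase production checked by nitrocefin test.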

Mus musculus [13] = assay: Antiinflammatory activity against nontypeable beta-lactamase-negative ampicillin-resistant Haemophilus influenzae 4437 infected in mouse ddY assessed as decrease in IL1-beta level in bronchoalveolar lavage fluid at 40 mg/kg, po bid for 3 days relative to control; format: functional, organism-based; set-up: dose 40 mg/kg; conditions: Lung; summary of the method: as §2
Mus musculus [14] = assay: Antiinflammatory activity against nontypeable beta-lactamase-negative ampicillin-resistant Haemophilus influenzae 4437 infected in mouse ddY assessed as decrease in total cell count in bronchoalveolar lavage fluid at 100 mg/kg, po bid for 3 days; format: functional, organism-based; set-up: dose 100 mg/kg; conditions: Lung; summary of the method: as §1

| SMILES | Activity (Mus musculus [1]) | Activity (Haemophilus influenzae [2]) | Activity (Mus musculus [3]) | Activity (Mus musculus [4]) | Activity (Mus musculus [5]) | Activity (Mus musculus [6]) | log10CFU/ml (Haemophilus influenzae [7]) | log10CFU/ml (Haemophilus influenzae [8]) | Activity (Mus musculus [9]) | Activity (Mus musculus [10]) | Activity (Mus musculus [11]) | MIC (Haemophilus influenzae [12]) | Activity (Mus musculus [13]) | Activity (Mus musculus [14]) |
| --- | --- | --- | --- | --- | --- | --- | --- | --- | --- | --- | --- | --- | --- | --- |
| CC[C@H]1OC(=O)[C@H](C)[C@@H](O[C@H]2C[C@@](C)(OC)[C@@H](O)[C@H](C)O2)[C@H](C)[C@@H](O[C@@H]2O[C@H](C)C[C@H](N(C)C)[C@H]2O)[C@](C)(OC)C[C@@H](C)C(=O)[C@H](C)[C@@H](O)[C@]1(C)O [CLARITHROMYCIN] | Active | Active | Active | Active | Active | Active | 4.6 | 5.8 | Active | Active | Active | 64 µg/mL (≈ 85.6 µM) | Active | Active |
| CC1(C)S[C@@H]2[C@H](NC(=O)[C@H](N)c3ccccc3)C(=O)N2[C@H]1C(=O)O [AMPICILLIN] | – | – | – | – | – | – | – | – | – | – | – | 16 µg/mL (≈ 45.8 µM) | – | – |
